The source made the active and inactive calls. The rule behind the calls is not given here.
Legend:
[1] = target: Leucine--tRNA ligase, cytoplasmic (Homo sapiens) (UniProt Q9P2J5); assay: Inhibition of LRS-mediated mTORC1 activation in HEK293 cells assessed as decrease in leucine-induced S6K phosphorylation at T389 at 200 uM treated prior to leucine induction measured after 10 mins by Western blot method; format: cell-based
Procedure, shortened: (§1)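 HEK293 cells were pretreated at one fixed level: test agents at 200 μM, rapamycin at 100 nM or leucinol at 800 μM. mTORC1 was then activated by adding leucine for 10 min. Lysates were Western blotted for phospho-S6K, total S6K, LRS, mTOR and phospho-mTOR.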

HEK293 [2] = assay: Effect on S6K expression in HEK293 cells at 200 uM treated prior to leucine addition measured after 10 mins by Western blot method; format: functional, cell-based; conditions: Homo sapiens; procedure, shortened: as §1
HEK293 [3] = assay: Effect on LRS expression in HEK293 cells at 200 uM treated prior to leucine addition measured after 10 mins by Western blot method; format: functional, cell-based; conditions: Homo sapiens; procedure, shortened: as §1
HEK293 [4] = assay: Effect on mTOR expression in HEK293 cells at 200 uM treated prior to leucine addition measured after 10 mins by Western blot method; format: functional, cell-based; conditions: Homo sapiens; procedure, shortened: as §1
[5] = target: Serine/threonine-protein kinase mTOR (Homo sapiens) (UniProt P42345); assay: Inhibition of mTOR phosphorylation in HEK293 cells at 200 uM treated prior to leucine addition measured after 10 mins by Western blot method; format: cell-based; procedure, shortened: as §1
[6] = target: Leucine--tRNA ligase, cytoplasmic (Homo sapiens) (UniProt Q9P2J5); assay: Inhibition of LRS-mediated mTORC1 activation in HEK293 cells assessed as decrease in leucine-induced S6K phosphorylation at T389 at 100 nM treated prior to leucine induction measured after 10 mins by Western blot method; format: cell-based; procedure, shortened: as §1
[7] = target: Leucine--tRNA ligase, cytoplasmic (Homo sapiens) (UniProt Q9P2J5); assay: Inhibition of LRS-mediated mTORC1 activation in HEK293 cells assessed as decrease in leucine-induced S6K phosphorylation at T389 at 100 uM treated prior to leucine induction measured after 10 mins by Western blot method; format: cell-based
Procedure, shortened: (§2)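 Dose-dependent series in HEK293 cells. Compounds were given as pretreatment at several concentrations, then leucine was added for 10 min to activate mTORC1. Western blots were probed for phospho-S6K, S6K, LRS, mTOR and phospho-mTOR.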

HEK293 [8] = assay: Effect on S6K expression in HEK293 cells at 20 to 200 uM treated prior to leucine addition measured after 10 mins by Western blot method; format: functional, cell-based; conditions: Homo sapiens; procedure, shortened: as §2
HEK293 [9] = assay: Effect on LRS expression in HEK293 cells at 20 to 200 uM treated prior to leucine addition measured after 10 mins by Western blot method; format: functional, cell-based; conditions: Homo sapiens; procedure, shortened: as §2
HEK293 [10] = assay: Effect on mTOR expression in HEK293 cells at 20 to 200 uM treated prior to leucine addition measured after 10 mins by Western blot method; format: functional, cell-based; conditions: Homo sapiens; procedure, shortened: as §2
[11] = target: Serine/threonine-protein kinase mTOR (Homo sapiens) (UniProt P42345); assay: Inhibition of mTOR phosphorylation in HEK293 cells at 20 to 200 uM treated prior to leucine addition measured after 10 mins by Western blot method; format: cell-based; procedure, shortened: as §2
A549 = assay: Cytotoxicity against human A549 cells assessed as growth inhibition after 72 hrs by SRB assay; format: functional, cell-based; conditions: A549, 72 h
Procedure, shortened: (§3)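 Growth-inhibition IC50 values in a panel of cancer lines: A549 (lung), HCT116 (colon), K562 (leukemia), MDA-MB-231 (breast), SK-Hep-1 (liver) and SNU638 (stomach), plus MRC5 (described as normal lung epithelial cells). Etoposide was run in parallel as the positive control.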

HCT-116 = assay: Cytotoxicity against human HCT116 cells assessed as growth inhibition after 72 hrs by SRB assay; format: functional, cell-based; conditions: HCT-116, 72 h; procedure, shortened: as §3
K562 = assay: Cytotoxicity against human K562 cells assessed as growth inhibition after 72 hrs by SRB assay; format: functional, cell-based; conditions: K562, 72 h; procedure, shortened: as §3
MDA-MB-231 = assay: Cytotoxicity against human MDA-MB-231 cells assessed as growth inhibition after 72 hrs by SRB assay; format: functional, cell-based; conditions: MDA-MB-231, 72 h; procedure, shortened: as §3
SK-HEP1 = assay: Cytotoxicity against human SKHEP1 cells assessed as growth inhibition after 72 hrs by SRB assay; format: functional, cell-based; conditions: SK-HEP1, 72 h; procedure, shortened: as §3
SNU-638 = assay: Cytotoxicity against human SNU638 cells assessed as growth inhibition after 72 hrs by SRB assay; format: functional, cell-based; conditions: SNU-638, 72 h; procedure, shortened: as §3
MRC5 = assay: Cytotoxicity against human MRC5 cells assessed as growth inhibition after 72 hrs by SRB assay; format: cell-based; conditions: MRC5, 72 h; procedure, shortened: as §3
[12] = target: Leucine--tRNA ligase, cytoplasmic (Homo sapiens) (UniProt Q9P2J5); assay: Inhibition of LRS-mediated mTORC1 activation in HEK293 cells assessed as decrease in leucine-induced S6K phosphorylation at T389 treated prior to leucine induction measured after 10 mins by Western blot method; format: cell-based; procedure, shortened: as §2
[13] = target: Leucine--tRNA ligase, cytoplasmic (Homo sapiens) (UniProt Q9P2J5); assay: Inhibition of LRS aminooleucylation in HEK293 cells assessed as residual activity; format: cell-based
[14] = target: Leucine--tRNA ligase, cytoplasmic (Homo sapiens) (UniProt Q9P2J5); assay: Inhibition of LRS-mediated mTORC1 activation in HEK293 cells assessed as decrease in leucine-induced S6K phosphorylation at T389 at 800 uM treated prior to leucine induction measured after 10 mins by Western blot method; format: cell-based; procedure, shortened: as §1

Chain of Leucine--tRNA ligase, cytoplasmic (Homo sapiens) (Q9P2J5 whole entry, looked up): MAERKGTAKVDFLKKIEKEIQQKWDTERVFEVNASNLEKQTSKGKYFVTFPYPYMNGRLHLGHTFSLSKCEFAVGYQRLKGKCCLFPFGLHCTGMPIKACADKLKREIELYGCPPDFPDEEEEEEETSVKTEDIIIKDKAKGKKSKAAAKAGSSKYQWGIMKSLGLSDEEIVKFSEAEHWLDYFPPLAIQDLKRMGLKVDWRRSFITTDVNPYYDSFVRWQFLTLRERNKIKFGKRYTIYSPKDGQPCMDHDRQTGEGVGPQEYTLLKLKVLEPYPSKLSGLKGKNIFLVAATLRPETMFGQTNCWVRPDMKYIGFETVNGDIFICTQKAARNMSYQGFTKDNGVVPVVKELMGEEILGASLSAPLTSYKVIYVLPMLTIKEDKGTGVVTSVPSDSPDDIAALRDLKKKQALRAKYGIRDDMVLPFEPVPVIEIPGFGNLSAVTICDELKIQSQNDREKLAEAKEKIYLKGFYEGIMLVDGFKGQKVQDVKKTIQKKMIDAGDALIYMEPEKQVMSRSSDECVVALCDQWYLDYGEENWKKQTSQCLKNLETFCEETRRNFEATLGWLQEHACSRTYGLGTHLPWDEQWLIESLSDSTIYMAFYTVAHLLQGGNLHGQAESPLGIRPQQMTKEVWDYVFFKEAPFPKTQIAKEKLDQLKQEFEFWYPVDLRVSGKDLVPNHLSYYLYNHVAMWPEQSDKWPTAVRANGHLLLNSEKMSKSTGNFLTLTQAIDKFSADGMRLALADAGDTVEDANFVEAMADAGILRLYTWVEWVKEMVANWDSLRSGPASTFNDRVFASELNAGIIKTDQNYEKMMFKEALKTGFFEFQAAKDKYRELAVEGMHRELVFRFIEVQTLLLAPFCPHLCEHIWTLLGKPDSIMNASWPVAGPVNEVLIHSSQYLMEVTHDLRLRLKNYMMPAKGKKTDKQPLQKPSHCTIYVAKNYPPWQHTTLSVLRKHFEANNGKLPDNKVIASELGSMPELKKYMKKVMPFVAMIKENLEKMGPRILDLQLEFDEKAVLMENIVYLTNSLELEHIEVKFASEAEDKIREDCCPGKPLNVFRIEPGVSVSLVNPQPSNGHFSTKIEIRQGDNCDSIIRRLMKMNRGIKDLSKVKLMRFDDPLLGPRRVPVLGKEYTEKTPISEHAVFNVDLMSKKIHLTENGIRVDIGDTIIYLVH

| SMILES | inhibition [1] | Activity (HEK293 [2]) | Activity (HEK293 [3]) | Activity (HEK293 [4]) | inhibition [5] | Activity (HEK293 [8]) | Activity (HEK293 [9]) | Activity (HEK293 [10]) | inhibition [11] | IC50 (A549) [µM] | IC50 (HCT-116) [µM] | IC50 (K562) [µM] | IC50 (MDA-MB-231) [µM] | IC50 (SK-HEP1) [µM] | IC50 (SNU-638) [µM] | IC50 (MRC5) [µM] | further results |
| --- | --- | --- | --- | --- | --- | --- | --- | --- | --- | --- | --- | --- | --- | --- | --- | --- | --- |
| COc1cc2ncnc(Nc3ccc(F)c(Cl)c3)c2cc1OCCOS(=O)(=O)NC(=O)[C@@H](N)CC(C)C | inactive | inactive | inactive | inactive | inactive |  |  |  |  |  |  |  |  |  |  |  |  |
| CO[C@H]1C[C@@H]2CC[C@@H](C)[C@@](O)(O2)C(=O)C(=O)N2CCCC[C@H]2C(=O)O[C@H]([C@H](C)C[C@@H]2CC[C@@H](O)[C@H](OC)C2)CC(=O)[C@H](C)/C=C(\C)[C@@H](O)[C@@H](OC)C(=O)[C@H](C)C[C@H](C)/C=C/C=C/C=C/1C |  |  |  |  |  |  |  |  |  |  |  |  |  |  |  |  | inhibition [6]: Active |
| COc1cc2ncnc(Nc3ccc(F)c(Cl)c3)c2cc1OCCNC(=O)[C@@H](O)CC(C)C | Active | inactive | inactive | inactive | inactive |  |  |  |  |  |  |  |  |  |  |  |  |
| COc1cc2ncnc(Nc3ccc(F)c(Cl)c3)c2cc1OCCOC(=O)[C@@H](N)CC(C)C | Active |  |  |  |  | inactive | inactive | inactive | inactive | 3.59 | 3.97 | 4.01 | 3.65 | 1.94 | 3.86 | 1.87 | inhibition [7]: Active |
| COc1cc2ncnc(Nc3ccc(F)c(Cl)c3)c2cc1OCCOC(=O)[C@@H](O)CC(C)C |  |  |  |  |  | inactive | inactive | inactive | inactive | 3.16 | 3.12 | 3.89 | 2.05 | 1.39 | 3.41 | 1.12 | inhibition [12]: Dose-dependent effect; Activity [13]: > 70% |
| COc1cc2ncnc(Nc3ccc(F)c(Cl)c3)c2cc1OCCNC(=O)[C@@H](N)CC(C)C | Active |  |  |  |  | inactive | inactive | inactive | inactive | 2.79 | 4.24 | 3.83 | 4.59 | 2.21 | 2.97 | > 20 | inhibition [7]: inactive; Activity [13]: > 70% |
| COc1cc2ncnc(Nc3ccc(F)c(Cl)c3)c2cc1OCCOS(=O)(=O)NC(=O)[C@@H](O)CC(C)C | inactive | inactive | inactive | inactive | inactive |  |  |  |  |  |  |  |  |  |  |  |  |
| COc1cc2ncnc(Nc3ccc(F)c(Cl)c3)c2cc1OC(=O)[C@@H](O)CC(C)C | inactive | inactive | inactive | inactive | inactive |  |  |  |  |  |  |  |  |  |  |  |  |
| COc1cc2ncnc(Nc3ccc(F)c(Cl)c3)c2cc1OC(=O)[C@@H](N)CC(C)C | inactive | inactive | inactive | inactive | inactive |  |  |  |  |  |  |  |  |  |  |  |  |
| COc1cc2ncnc(Nc3ccc(F)c(Cl)c3)c2cc1OS(=O)(=O)NC(=O)[C@@H](N)CC(C)C | Active | inactive | inactive | inactive | inactive |  |  |  |  |  |  |  |  |  |  |  |  |
| COc1cc2ncnc(Nc3ccc(F)c(Cl)c3)c2cc1OS(=O)(=O)NC(=O)[C@@H](O)CC(C)C | Active |  |  |  |  | inactive | inactive | inactive | inactive | 4.38 | 4.04 | 4.1 | 6.23 | 3.3 | 4.94 | 18.8 | inhibition [12]: Dose-dependent effect; Activity [13]: > 70% |
| CC(C)C[C@H](N)CO |  |  |  |  |  |  |  |  |  |  |  |  |  |  |  |  | inhibition [14]: Active |

Source: ChEMBL document CHEMBL4229473, “Discovery of novel leucyladenylate sulfamate surrogates as leucyl-tRNA synthetase (LRS)-targeted mammalian target of rapamycin complex 1 (mTORC1) inhibitors” (Bioorg Med Chem, 2018)
